# Published values from different studies.
# Protocols differ between the studies behind these lines. pIC50: −log10 of the molar value.
Structure (SMILES),cell line,assay,setting,endpoint,result
CCCCCCCCc1ccc(C(=O)Nc2ccccc2C(=O)OCC)cc1,PC-3,"cell growth or viability, MTT",72 h,pIC50,< 4.00
Nc1nc2sc(CCCCc3ccc(C(=O)N[C@@H](CCC(=O)O)C(=O)O)cc3)cc2c(=O)[nH]1,R2/PCFT4,cell growth or viability,"96 h, pH 7.2",pIC50,< 6.00
O=C1C=CC(=O)c2ccccc21,HFF-1,"cell growth or viability, MTT",48 h,pIC50,4.57
N[C@@H](Cc1ccc(N(CCCl)CCCl)cc1)C(=O)O,PC-3,"cell growth or viability, CCK-8",48 h,pIC50,< 4.30
Nc1nc2c(c(=O)[nH]1)C[C@@H](CCc1ccc(C(=O)N[C@@H](CCC(=O)O)C(=O)O)cc1)CN2,R2/PCFT4,cell growth or viability,"96 h, pH 7.2",pIC50,6.61
O=C(c1ccc(F)cc1)c1c[nH]c2ncc(-c3ccnc(N4CCOCC4)c3)cc12,A549,"cell growth or viability, MTT","10 µM, 48 h",viability,94.1%
O=C(O)CCCc1ccc(N(CCCl)CCCl)cc1,PC-3,"cell growth or viability, CCK-8",48 h,pIC50,< 4.30
CC(=O)O[C@H]1C[C@H](O[C@H]2[C@@H](O)C[C@H](O[C@H]3[C@@H](O)C[C@H](O[C@H]4CC[C@@]5(C)[C@H](CC[C@@H]6[C@@H]5C[C@@H](O)[C@]5(C)[C@@H](C7=CC(=O)OC7)CC[C@]65O)C4)O[C@@H]3C)O[C@@H]2C)O[C@H](C)[C@H]1O[C@@H]1O[C@H](CO)[C@@H](O)[C@H](O)[C@H]1O,A549,"cell growth or viability, MTT","5 µM, 24 h",inhibition,74.8%
C[C@@H]1C[C@@H]([C@H](O)CC2CC(=O)NC(=O)C2)C(=O)[C@@H](C)C1,NIH3T3,"cell growth or viability, MTT",24 h,pIC50,6.10
CN1CCN(c2ccc(-c3cnc4[nH]cc(C(=O)c5ccc(F)cc5)c4c3)cc2)CC1,A549,"cell growth or viability, MTT","10 µM, 48 h",viability,73%
CCC(=O)Oc1cccc2c1C(=O)C=CC2=O,HFF-1,"cell growth or viability, MTT",48 h,pIC50,5.11
O=C(O)CCn1cc(C(=O)c2ccc(F)cc2)c2cc(-c3ccc(N4CCNCC4)nc3)cnc21,A549,"cell growth or viability, MTT","10 µM, 48 h",viability,88.5%
Cc1cc(C)cc(COc2cc3c(cc2OCc2cc(C)cc(C)c2)[C@H]2C[C@](O)(Cc4cn(-c5ccc(S(=O)(=O)F)cc5)nn4)C[C@H](C)N2CC3)c1,PC-3,"cell growth or viability, MTT",,pIC50,6.41
CC(C)(C)OC(=O)N1CCN(c2ccc(-c3cnc4[nH]cc(C(=O)c5ccc(F)cc5)c4c3)cn2)CC1,A549,"cell growth or viability, MTT","10 µM, 48 h",viability,76.3%
CNC(=O)c1cc(Oc2ccc(NC(=O)Nc3cc(C(C)(C)C)nn3-c3ccc4ncccc4c3)c(F)c2)ccn1,HUVEC,cell migration,,pIC50,10.66
Cc1cc(C)cc(COc2cc3c(cc2OCc2cc(C)cc(C)c2)[C@H]2C[C@](O)(Cc4cn(CC(=O)Nc5ccc(S(=O)(=O)F)cc5)nn4)C[C@H](C)N2CC3)c1,PC-3,"cell growth or viability, MTT",,pIC50,5.88
COc1ccc(C(=O)c2c[nH]c3ncc(-c4ccc(N5CCN(S(C)(=O)=O)CC5)nc4)cc23)cc1,A549,"cell growth or viability, MTT","10 µM, 48 h",viability,80.2%
